Assay results from ChEMBL document CHEMBL3351692, “Discovery and optimization of 1,3,5-trisubstituted pyrazolines as potent and highly selective allosteric inhibitors of protein kinase C-ζ” (J Med Chem, 2014).
Activity calls are given as the source filed them. The rule behind the calls is not given here.

Tests used:
[1] = molecular target: Protein kinase C eta type (Homo sapiens) (UniProt P24723); experiment: Inhibition of human PKCeta at 10 uM relative to control
U-937 = experiment: Inhibition of Thr410 phosphorylation in serum-starved human U937 cells at 5 to 10 uM by immunoblotting analysis
[2] = molecular target: Protein kinase C theta type (Homo sapiens) (UniProt Q04759); experiment: Inhibition of human PKCtheta at 10 uM relative to control
[3] = molecular target: Protein kinase C gamma type (Homo sapiens) (UniProt P05129); experiment: Inhibition of human PKCgamma at 10 uM relative to control
[4] = molecular target: cAMP-dependent protein kinase catalytic subunit alpha (Homo sapiens) (UniProt P17612); experiment: Inhibition of human PKA at 10 uM relative to control
[5] = molecular target: Serine/threonine-protein kinase Sgk1 (Homo sapiens) (UniProt O00141); experiment: Inhibition of human SGK1 at 10 uM relative to control
[6] = molecular target: Ribosomal protein S6 kinase alpha-1 (Homo sapiens) (UniProt Q15418); experiment: Inhibition of human RSK1 at 10 uM relative to control
[7] = molecular target: Protein kinase C delta type (Homo sapiens) (UniProt Q05655); experiment: Inhibition of human PKCdelta at 10 uM relative to control
[8] = molecular target: Protein kinase C beta type (Homo sapiens) (UniProt P05771); experiment: Inhibition of human PKCbeta1 at 10 uM relative to control
[9] = molecular target: T1, Protein kinase C zeta type (Homo sapiens, UniProt Q05513); experiment: Inhibition of PKCzeta in human U937 cells assessed as inhibition of TNFalpha-induced NF-kappaB activation by reporter gene assay; format: cell-based, U-937
T1 sequence (Q05513 whole entry): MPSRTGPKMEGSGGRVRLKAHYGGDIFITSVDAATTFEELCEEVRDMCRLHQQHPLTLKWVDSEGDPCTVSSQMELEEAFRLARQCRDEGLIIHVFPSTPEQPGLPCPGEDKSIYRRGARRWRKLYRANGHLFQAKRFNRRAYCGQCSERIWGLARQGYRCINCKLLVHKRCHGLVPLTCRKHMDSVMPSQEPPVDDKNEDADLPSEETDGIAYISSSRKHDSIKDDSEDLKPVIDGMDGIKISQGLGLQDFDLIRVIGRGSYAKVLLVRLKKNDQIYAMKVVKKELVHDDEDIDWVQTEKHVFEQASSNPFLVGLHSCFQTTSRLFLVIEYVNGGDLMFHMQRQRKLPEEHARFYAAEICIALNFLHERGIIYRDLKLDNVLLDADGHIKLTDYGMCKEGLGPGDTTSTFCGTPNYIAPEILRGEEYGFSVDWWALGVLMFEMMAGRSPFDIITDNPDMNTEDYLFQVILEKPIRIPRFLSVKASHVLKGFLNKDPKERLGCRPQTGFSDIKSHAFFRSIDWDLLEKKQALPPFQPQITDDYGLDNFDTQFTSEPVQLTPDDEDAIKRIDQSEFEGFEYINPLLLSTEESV

[10] = molecular target: Ribosomal protein S6 kinase beta-1 (Homo sapiens) (UniProt P23443); experiment: Inhibition of human p70S6K at 10 uM relative to control
[11] = molecular target: 3-phosphoinositide-dependent protein kinase 1 (Homo sapiens) (UniProt O15530); experiment: Inhibition of human PDK1 at 10 uM relative to control
[12] = molecular target: Ribosomal protein S6 kinase alpha-5 (Homo sapiens) (UniProt O75582); experiment: Inhibition of human MSK1 at 10 uM relative to control
RAW264.7 = experiment: Cytotoxicity against mouse RAW264.7 cells assessed as living cells at 7.5 uM by MTT assay; format: cell-based; settings: raw264.7, 7.5 µM
Method in brief: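 RAW 264.7 macrophages: MTT viability assay run in parallel with each nitrite (Griess) experiment, same cell line and same compound treatment conditions.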

[13] = molecular target: T2, Protein kinase C zeta type (Homo sapiens) (UniProt Q05513); experiment: Inhibition of PKCzeta in serum-starved human U937 cells assessed as inhibition of TNFalpha-stimulated activation loop phosphorylation at 2.5 to 5 uM by immunoblotting analysis; format: cell-based; settings: U-937
T2 sequence (whole entry): T1 sequence (Q05513 whole entry)
Method in brief: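 U937 cells in RPMI/10% FBS, serum-starved 24 h, treated with compound or DMSO for 1 h, then TNFα 50 ng/mL for 30 min. Whole-cell lysates separated by SDS–PAGE (10% gel) and immunoblotted for phospho-PKCζ/λ (Thr410/403), with β-actin as loading control. Near-infrared detection. Two separate experiments.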

[14] = molecular target: T1, Protein kinase C zeta type; experiment: Inhibition of human PKCzeta assessed as phosphorylation reaction after 4 mins incubation by cell-free assay
[15] = molecular target: Protein kinase C alpha type (Homo sapiens) (UniProt P17252); experiment: Inhibition of human PKCalpha at 10 uM relative to control
[16] = molecular target: T3, Nitric oxide synthase, inducible (Mus musculus) (UniProt P29477); experiment: Inhibition of iNOS induction in mouse RAW264.7 cells assessed as NO production at 7.5 uM; format: cell-based
T3 sequence (whole entry): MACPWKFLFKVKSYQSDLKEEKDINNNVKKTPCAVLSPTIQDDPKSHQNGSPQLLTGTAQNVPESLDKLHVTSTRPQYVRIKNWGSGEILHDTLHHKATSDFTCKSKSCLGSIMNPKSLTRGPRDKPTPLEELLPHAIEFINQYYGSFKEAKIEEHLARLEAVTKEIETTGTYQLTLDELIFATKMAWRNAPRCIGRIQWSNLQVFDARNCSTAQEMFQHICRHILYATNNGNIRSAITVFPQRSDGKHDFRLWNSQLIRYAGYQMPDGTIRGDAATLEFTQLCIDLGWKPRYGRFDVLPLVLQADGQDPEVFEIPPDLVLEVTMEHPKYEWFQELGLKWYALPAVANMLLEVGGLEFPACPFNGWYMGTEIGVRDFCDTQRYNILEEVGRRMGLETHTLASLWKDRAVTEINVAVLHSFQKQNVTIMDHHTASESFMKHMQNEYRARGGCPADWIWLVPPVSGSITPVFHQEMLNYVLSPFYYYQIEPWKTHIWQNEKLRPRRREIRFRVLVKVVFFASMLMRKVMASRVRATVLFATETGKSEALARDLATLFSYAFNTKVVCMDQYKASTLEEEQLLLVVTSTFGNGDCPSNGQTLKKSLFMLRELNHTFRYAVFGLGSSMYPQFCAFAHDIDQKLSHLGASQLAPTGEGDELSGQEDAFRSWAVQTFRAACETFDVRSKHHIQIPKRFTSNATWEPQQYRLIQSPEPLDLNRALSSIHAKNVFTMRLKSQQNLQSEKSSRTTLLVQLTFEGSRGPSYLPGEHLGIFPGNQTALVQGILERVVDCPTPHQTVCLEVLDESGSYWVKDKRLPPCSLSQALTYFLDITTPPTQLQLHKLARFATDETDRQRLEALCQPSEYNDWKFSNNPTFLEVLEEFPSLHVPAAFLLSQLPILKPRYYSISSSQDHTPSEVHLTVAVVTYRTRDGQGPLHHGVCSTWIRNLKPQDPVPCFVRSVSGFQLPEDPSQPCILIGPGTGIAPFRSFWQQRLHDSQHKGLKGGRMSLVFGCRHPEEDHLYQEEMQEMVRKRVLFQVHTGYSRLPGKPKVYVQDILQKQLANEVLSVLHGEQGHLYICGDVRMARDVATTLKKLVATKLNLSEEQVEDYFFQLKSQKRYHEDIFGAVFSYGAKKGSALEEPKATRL
Method in brief: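 RAW 264.7 cells seeded at 8 × 10⁴ per well in DMEM/10% FBS and grown 2 days. Then exposed to LPS with compound or DMSO for 20 h. Supernatant nitrite measured by Griess reaction (sulfanilamide/NED) at 550 nm minus 620 nm background, quantified against a sodium nitrite standard curve. At least four experiments in triplicate.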

[17] = molecular target: T2, Protein kinase C zeta type (Homo sapiens); experiment: Inhibition of PKCzeta (unknown origin) expressed in HEK293 cells assessed as reduction in specific activity for 6 hrs after 30 mins IGF-I stimulation by in serum free medium; format: cell-based
Method in brief: (§1)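 HEK293 cells transfected at 80% confluency with GST-PKCζ wild-type or V297L mutant plasmids. Next day switched to DMEM with 0.1% FCS and compound or DMSO for 6 h, then IGF-I 50 ng/mL final for 30 min at 37 °C. Lysed; GST-PKCζ pulled down on glutathione beads and eluted. 50 ng per reaction assayed for kinase activity with myelin basic protein as substrate. Triplicate treatments, two independent experiments.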

[18] = molecular target: Protein kinase C epsilon type (Homo sapiens) (UniProt Q02156); experiment: Inhibition of human PKCepsilon at 10 uM relative to control
[19] = molecular target: T4, Protein kinase C iota type (Homo sapiens) (UniProt P41743); experiment: Inhibition of PKCiota (unknown origin) at 20 uM
T4 sequence (whole entry): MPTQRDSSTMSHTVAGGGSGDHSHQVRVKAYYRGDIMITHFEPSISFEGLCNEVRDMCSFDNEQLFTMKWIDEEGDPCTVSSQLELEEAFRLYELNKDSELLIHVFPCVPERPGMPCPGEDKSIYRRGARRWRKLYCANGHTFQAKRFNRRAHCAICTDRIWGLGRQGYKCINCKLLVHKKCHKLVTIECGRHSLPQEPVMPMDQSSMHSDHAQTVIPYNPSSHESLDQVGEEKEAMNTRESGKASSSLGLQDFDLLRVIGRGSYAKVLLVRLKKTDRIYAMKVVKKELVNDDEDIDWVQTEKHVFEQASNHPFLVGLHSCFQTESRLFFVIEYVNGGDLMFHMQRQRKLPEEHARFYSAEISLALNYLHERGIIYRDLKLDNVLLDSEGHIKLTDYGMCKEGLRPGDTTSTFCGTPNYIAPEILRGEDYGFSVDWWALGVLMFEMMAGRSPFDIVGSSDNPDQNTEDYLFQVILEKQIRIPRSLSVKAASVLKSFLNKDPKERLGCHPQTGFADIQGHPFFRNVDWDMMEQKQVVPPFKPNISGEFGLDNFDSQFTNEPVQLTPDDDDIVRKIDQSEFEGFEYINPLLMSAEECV
Method in brief: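 Cell-free radiometric kinase assay with purified recombinant PKCι under conditions similar to the PKCζ assay. Reaction mixtures preincubated 4 min at 37 °C, then phosphorylation started with γ32P-ATP/Mg2+. Mean of at least two experiments.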

[20] = molecular target: Protein kinase C zeta type (Homo sapiens, UniProt Q05513, V297L); experiment: Inhibition of PKCzeta val297leu mutant (unknown origin) assessed as phosphorylation reaction after 4 mins incubation by cell-free assay
Homo sapiens = species: Homo sapiens; experiment: Ratio of IC50 for PKCzeta val297leu mutant (unknown origin) to IC50 for wild type PKCzeta (unknown origin)
Method in brief: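 Cell-free radiometric assay with purified recombinant full-length PKCζ wild type or PIF-pocket V297L mutant. Enzyme present at 0.2 μM. 4 min preincubation at 37 °C, reaction started with γ32P-ATP/Mg2+. IC50 values are means of at least two experiments.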

[21] = molecular target: Serine/threonine-protein kinase TBK1 (Homo sapiens) (UniProt Q9UHD2); experiment: Inhibition of human TBK1 at 10 uM relative to control
[22] = molecular target: Inhibitor of nuclear factor kappa-B kinase subunit beta (Homo sapiens) (UniProt O14920); experiment: Inhibition of human IKKbeta at 10 uM relative to control
[23] = molecular target: Protein kinase C beta type (Homo sapiens) (UniProt P05771); experiment: Inhibition of human PKCbeta2 at 10 uM relative to control
[24] = molecular target: Receptor-interacting serine/threonine-protein kinase 2 (Homo sapiens) (UniProt O43353); experiment: Inhibition of human RIPK2 at 10 uM relative to control
[25] = molecular target: Mitogen-activated protein kinase 14 (Homo sapiens) (UniProt Q16539); experiment: Inhibition of human p38alpha MAPK at 10 uM relative to control
[26] = molecular target: Mitogen-activated protein kinase kinase kinase 7 (Homo sapiens) (UniProt O43318); experiment: Inhibition of human TAK1 at 10 uM relative to control
[27] = molecular target: T2, Protein kinase C zeta type (Homo sapiens); experiment: Inhibition of PKCzeta (unknown origin) expressed in HEK293 cells assessed as reduction in specific activity at 2 to 5 uM for 6 hrs after 30 mins IGF-I stimulation by in serum free medium; format: cell-based; method in brief: as §1

Sequence of Protein kinase C beta type (Homo sapiens) (P05771 2-671 limits assumed): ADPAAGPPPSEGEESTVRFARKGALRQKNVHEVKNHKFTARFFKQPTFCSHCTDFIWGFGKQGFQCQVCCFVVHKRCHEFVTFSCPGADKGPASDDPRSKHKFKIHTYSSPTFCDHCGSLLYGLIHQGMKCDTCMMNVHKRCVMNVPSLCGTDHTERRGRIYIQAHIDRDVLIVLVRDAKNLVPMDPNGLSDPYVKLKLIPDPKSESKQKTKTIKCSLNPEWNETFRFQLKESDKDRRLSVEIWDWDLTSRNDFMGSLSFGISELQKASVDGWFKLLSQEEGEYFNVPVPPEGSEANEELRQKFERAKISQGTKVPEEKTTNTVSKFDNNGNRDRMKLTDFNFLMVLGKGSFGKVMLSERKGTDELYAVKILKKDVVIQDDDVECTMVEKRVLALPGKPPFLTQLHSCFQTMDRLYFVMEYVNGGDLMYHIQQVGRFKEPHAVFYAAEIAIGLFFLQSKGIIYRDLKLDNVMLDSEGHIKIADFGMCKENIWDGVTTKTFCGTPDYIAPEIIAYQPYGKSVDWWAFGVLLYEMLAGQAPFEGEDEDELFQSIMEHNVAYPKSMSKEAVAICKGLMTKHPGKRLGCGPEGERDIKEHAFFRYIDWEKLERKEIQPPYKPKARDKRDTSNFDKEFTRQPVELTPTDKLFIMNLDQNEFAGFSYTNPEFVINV
Sequence of Protein kinase C zeta type (Homo sapiens, UniProt Q05513, V297L) (Q05513 whole entry V297L): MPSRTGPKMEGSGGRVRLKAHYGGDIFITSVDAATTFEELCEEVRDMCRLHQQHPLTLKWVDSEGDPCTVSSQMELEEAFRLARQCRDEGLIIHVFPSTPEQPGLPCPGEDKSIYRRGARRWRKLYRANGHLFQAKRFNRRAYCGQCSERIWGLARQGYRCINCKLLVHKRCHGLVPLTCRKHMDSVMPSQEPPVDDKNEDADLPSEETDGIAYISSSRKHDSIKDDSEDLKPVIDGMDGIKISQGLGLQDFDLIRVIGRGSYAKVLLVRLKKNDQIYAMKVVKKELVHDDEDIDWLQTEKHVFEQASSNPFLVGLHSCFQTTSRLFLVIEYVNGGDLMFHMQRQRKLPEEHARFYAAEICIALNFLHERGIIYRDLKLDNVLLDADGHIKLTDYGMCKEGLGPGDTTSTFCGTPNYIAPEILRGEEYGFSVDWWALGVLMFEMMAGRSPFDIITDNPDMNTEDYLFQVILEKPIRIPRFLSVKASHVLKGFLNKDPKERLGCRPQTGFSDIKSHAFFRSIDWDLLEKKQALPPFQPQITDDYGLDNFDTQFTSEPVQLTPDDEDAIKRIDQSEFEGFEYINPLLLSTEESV
Sequence of Ribosomal protein S6 kinase alpha-1 (Homo sapiens) (Q15418 whole entry): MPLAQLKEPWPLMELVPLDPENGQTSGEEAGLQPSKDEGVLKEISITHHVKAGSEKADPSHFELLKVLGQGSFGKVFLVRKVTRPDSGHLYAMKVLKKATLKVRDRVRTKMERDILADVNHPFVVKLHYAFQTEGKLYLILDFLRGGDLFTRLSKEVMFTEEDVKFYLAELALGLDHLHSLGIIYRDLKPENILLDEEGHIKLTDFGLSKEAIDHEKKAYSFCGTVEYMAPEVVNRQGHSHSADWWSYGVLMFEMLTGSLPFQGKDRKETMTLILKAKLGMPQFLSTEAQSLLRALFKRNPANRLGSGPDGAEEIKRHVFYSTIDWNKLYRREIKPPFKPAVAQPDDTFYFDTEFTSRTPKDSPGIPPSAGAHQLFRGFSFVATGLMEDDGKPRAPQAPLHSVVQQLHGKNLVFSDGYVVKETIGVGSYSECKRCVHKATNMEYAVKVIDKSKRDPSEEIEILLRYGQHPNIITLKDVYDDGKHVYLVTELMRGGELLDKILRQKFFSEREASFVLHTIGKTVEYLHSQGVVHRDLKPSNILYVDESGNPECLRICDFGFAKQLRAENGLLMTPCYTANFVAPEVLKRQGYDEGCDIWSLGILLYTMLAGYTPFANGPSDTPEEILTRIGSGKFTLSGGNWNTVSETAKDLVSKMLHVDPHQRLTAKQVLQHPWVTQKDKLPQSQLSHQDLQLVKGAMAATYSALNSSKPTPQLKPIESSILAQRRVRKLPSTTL
Sequence of Ribosomal protein S6 kinase alpha-5 (Homo sapiens) (O75582 whole entry, looked up): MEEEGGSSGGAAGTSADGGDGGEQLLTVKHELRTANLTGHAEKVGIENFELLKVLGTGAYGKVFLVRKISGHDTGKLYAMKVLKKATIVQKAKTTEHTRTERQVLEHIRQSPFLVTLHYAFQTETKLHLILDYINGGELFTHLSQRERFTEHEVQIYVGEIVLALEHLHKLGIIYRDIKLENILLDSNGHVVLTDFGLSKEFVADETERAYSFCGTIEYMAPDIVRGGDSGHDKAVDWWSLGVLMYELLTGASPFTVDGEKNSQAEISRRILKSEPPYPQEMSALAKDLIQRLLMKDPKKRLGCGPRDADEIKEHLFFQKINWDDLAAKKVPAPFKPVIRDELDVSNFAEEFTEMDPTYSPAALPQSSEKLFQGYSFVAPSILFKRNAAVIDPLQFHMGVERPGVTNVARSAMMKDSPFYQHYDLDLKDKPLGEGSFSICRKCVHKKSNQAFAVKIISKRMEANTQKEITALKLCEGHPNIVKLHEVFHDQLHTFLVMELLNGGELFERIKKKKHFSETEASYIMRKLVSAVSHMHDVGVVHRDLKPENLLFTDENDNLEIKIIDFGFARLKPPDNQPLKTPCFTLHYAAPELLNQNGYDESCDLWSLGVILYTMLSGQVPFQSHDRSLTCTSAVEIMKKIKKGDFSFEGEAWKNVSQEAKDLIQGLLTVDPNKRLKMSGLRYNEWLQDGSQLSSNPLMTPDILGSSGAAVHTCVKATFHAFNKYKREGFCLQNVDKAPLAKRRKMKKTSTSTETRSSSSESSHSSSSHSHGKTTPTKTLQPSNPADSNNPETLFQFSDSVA
Sequence of Receptor-interacting serine/threonine-protein kinase 2 (Homo sapiens) (O43353 whole entry): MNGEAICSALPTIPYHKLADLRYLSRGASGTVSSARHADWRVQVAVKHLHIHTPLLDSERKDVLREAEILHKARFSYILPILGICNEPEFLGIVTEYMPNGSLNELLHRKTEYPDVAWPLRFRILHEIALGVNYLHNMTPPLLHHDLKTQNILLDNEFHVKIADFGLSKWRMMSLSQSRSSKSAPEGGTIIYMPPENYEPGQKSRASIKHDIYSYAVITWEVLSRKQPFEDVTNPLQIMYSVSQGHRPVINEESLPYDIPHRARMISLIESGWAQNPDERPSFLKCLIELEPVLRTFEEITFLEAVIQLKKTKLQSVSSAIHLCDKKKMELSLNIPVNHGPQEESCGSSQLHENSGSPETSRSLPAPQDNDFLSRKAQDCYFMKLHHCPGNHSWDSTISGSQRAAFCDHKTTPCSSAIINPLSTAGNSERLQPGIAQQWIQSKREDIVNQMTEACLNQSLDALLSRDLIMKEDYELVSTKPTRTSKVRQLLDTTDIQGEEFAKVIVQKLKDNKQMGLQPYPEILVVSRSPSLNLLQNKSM
Sequence of Ribosomal protein S6 kinase beta-1 (Homo sapiens) (P23443 whole entry, looked up): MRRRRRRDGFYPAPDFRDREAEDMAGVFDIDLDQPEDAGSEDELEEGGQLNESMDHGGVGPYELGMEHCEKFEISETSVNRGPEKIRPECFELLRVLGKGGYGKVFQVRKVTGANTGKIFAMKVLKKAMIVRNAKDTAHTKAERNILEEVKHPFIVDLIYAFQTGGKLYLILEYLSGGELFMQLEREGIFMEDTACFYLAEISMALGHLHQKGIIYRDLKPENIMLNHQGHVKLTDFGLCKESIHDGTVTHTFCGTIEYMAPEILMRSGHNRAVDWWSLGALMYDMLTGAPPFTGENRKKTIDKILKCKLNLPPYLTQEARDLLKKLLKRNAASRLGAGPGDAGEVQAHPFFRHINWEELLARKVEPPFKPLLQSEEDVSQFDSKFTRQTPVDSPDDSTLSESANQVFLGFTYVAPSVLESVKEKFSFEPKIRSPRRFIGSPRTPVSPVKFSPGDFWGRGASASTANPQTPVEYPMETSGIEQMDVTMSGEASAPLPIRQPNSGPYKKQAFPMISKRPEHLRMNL
Sequence of Protein kinase C delta type (Homo sapiens) (Q05655 whole entry, looked up): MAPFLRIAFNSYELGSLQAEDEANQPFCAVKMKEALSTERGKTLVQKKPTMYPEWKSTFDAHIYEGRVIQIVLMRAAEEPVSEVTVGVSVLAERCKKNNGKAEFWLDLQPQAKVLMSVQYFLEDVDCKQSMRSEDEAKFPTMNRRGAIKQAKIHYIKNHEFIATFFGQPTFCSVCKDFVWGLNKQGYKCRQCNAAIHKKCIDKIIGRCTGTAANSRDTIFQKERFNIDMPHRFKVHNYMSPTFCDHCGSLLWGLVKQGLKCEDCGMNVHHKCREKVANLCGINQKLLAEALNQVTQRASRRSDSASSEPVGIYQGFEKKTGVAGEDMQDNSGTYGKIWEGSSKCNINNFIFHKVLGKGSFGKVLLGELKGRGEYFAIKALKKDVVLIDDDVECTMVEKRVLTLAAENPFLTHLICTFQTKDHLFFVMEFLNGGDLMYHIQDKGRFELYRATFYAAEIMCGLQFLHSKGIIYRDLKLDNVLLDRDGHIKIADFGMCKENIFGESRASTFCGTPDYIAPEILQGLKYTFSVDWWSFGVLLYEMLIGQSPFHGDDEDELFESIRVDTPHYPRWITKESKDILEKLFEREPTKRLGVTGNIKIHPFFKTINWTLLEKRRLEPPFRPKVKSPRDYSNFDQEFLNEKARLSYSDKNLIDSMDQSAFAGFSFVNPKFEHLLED
Sequence of Serine/threonine-protein kinase Sgk1 (Homo sapiens) (O00141 whole entry): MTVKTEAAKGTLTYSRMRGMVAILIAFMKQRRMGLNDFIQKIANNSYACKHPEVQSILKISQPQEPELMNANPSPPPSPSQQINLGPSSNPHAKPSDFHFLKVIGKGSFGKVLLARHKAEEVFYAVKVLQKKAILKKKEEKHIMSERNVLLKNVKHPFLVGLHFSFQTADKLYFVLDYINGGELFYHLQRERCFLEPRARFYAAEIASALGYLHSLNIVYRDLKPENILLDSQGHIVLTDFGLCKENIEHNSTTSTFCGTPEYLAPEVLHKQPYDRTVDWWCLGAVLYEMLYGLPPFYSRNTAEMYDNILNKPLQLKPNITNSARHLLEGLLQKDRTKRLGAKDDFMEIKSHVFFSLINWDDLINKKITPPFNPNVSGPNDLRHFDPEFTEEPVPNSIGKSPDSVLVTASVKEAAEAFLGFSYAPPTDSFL

| SMILES | IC50 [9] [µM] | Activity (RAW264.7) | inhibition [13] | IC50 [14] [µM] | inhibition [16] [%] | inhibition [19] [%] | IC50 [20] [µM] | Ratio IC50 (Homo sapiens) | inhibition [23] | also measured |
| --- | --- | --- | --- | --- | --- | --- | --- | --- | --- | --- |
| CC(C)(C)C1=NN(c2cccc(Cl)c2)C(c2ccc(F)c(O)c2)C1 (stereo not drawn) | 2.5 | Non-toxic | Active | 0.3 | 74 | – | – | – | – | inhibition [1]: inactive; inhibition (U-937): Active; inhibition [2]: inactive; inhibition [3]: 6%; inhibition [4]: inactive; inhibition [5]: 18%; inhibition [6]: 3%; inhibition [7]: inactive; inhibition [8]: inactive; inhibition [10]: inactive; inhibition [11]: 8%; inhibition [12]: inactive; inhibition [15]: 4%; inhibition [17]: Dose-dependent effect; inhibition [18]: inactive |
| CC(C)(C)C1=NN(c2ccc(Cl)cc2)C(c2ccc(O)c(Cl)c2)C1 (stereo not drawn) | 2.9 | Non-toxic | – | 0.7 | – | 0 | 14.8 | 20.8 | – | – |
| CC(C)(C)C1=NN(c2ccc(Cl)cc2)C(c2ccc(O)cc2)C1 (stereo not drawn) | – | Non-toxic | – | – | 50 | – | – | – | inactive | inhibition [21]: inactive; inhibition [22]: inactive; inhibition [24]: inactive; inhibition [25]: 10%; inhibition [26]: inactive |
| Cn1cc(C2=C(c3cn(CCCSC(=N)N)c4ccccc34)C(=O)NC2=O)c2ccccc21 | – | – | inactive | – | – | – | – | – | Active | inhibition [27]: inactive |
| Oc1ccc(C2CC(c3ccccc3O)=NN2c2ccc(Cl)cc2)cc1 (stereo not drawn) | – | Non-toxic | – | 1.5 | – | 13.4 | 3.1 | 2.1 | – | – |
| Oc1ccc(C2CC(c3cccs3)=NN2c2ccc(Br)cc2)cc1 (stereo not drawn) | – | Non-toxic | – | 0.5 | 65 | 21.4 | 1 | 2 | – | – |
